{"source": "ChEMBL document CHEMBL1149798", "about": "“Synthesis, computational study and cytotoxic activity of new 4-hydroxycoumarin derivatives” (Eur J Med Chem, 2008)", "key": {"[1]": {"tested_on": "Strongylocentrotus purpuratus", "test": "Inhibition of Strongylocentrotus purpuratus embryos cleavage at 10 uM", "format": "functional"}, "[2]": {"tested_on": "HL-60", "test": "Cytotoxicity against human HL60 cells after 72 hrs by MTT assay", "format": "functional, cell-based", "settings": "HL-60, 72 h", "summary_of_the_method": "(§1)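 Exponentially growing cells were seeded at 3.5 × 10⁵ cells/ml (adherent EJ) or 1 × 10⁵ cells/ml (suspension HL-60), grown 24 h, then exposed continuously for 72 h. Drugs came from fresh DMSO stocks diluted in medium to ≤0.5% final DMSO, with eight wells per concentration. MTT (10 mg/ml PBS stock) was added for 4 h at 37 °C, formazan dissolved in 5% HCOOH/2-propanol, and read at 580 nm. IC50 was taken from a sigmoidal non-linear fit of survival as % of untreated control.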"}, "[3]": {"test": "Cytotoxicity against human […] cells after 72 hrs by MTT assay", "format": "functional, cell-based", "summary_of_the_method": "as §1"}}, "data": [{"compound": "O=c1oc2ccccc2c(O)c1Cc1c(O)c2ccccc2oc1=O", "note": "[DICUMAROL]", "values": [{"measurement": "inhibition at 10 µM", "setting": "[1]", "value": 50, "unit": "%"}]}, {"compound": "CCOC(=O)C(C(C)=O)C(c1cccc([N+](=O)[O-])c1)c1c(O)c2ccccc2oc1=O", "note": "(stereo not drawn)", "values": [{"measurement": "IC50", "setting": "[2]", "value": 90.8, "unit": "µM"}, {"measurement": "IC50", "setting": "[3]", "value": 172, "unit": "µM"}]}, {"compound": "CCOC(=O)C(C(C)=O)C(c1ccc(O)cc1)c1c(O)c2ccccc2oc1=O", "note": "(stereo not drawn)", "values": [{"measurement": "IC50", "setting": "[2]", "value": "> 200", "unit": "µM"}, {"measurement": "IC50", "setting": "[3]", "value": "> 200", "unit": "µM"}]}, {"compound": "CCOC(=O)C(C(C)=O)C(c1ccc(C(=O)O)cc1)c1c(O)c2ccccc2oc1=O", "note": "(stereo not drawn)", "values": [{"measurement": "IC50", "setting": "[2]", "value": "> 200", "unit": "µM"}, {"measurement": "IC50", "setting": "[3]", "value": "> 200", "unit": "µM"}]}, {"compound": "CCOC(=O)C(C(C)=O)C(c1ccc([N+](=O)[O-])cc1)c1c(O)c2ccccc2oc1=O", "note": "(stereo not drawn)", "values": [{"measurement": "IC50", "setting": "[2]", "value": "> 200", "unit": "µM"}, {"measurement": "IC50", "setting": "[3]", "value": "> 200", "unit": "µM"}]}, {"compound": "CCOC(=O)C(C(C)=O)C(c1ccc(O)c(O)c1)c1c(O)c2ccccc2oc1=O", "note": "(stereo not drawn)", "values": [{"measurement": "IC50", "setting": "[2]", "value": 35.1, "unit": "µM"}, {"measurement": "IC50", "setting": "[3]", "value": 116, "unit": "µM"}]}, {"compound": "N[C@@H](Cc1ccc(N(CCCl)CCCl)cc1)C(=O)O", "note": "[MELPHALAN]", "values": [{"measurement": "IC50", "setting": "[2]", "value": 11.4, "unit": "µM"}, {"measurement": "IC50", "setting": "[3]", "value": 22.1, "unit": "µM"}]}]}
